This note sets out measurements from ChEMBL document CHEMBL4513216, “Probing the Open Global Health Chemical Diversity Library for Multistage-Active Starting Points for Next-Generation Antimalarials” (ACS Infect Dis, 2020).

This series can be described thus: Toxicity liver stage against HepG2, at 10uM. It is filed as cell-based. Further details: test concentration 10 uM, cell line HepG2-A16-CD81EGFP. Conditions: human, HepG2-A16-CD81EGFP cells; read-out: INHIBITION
The method, boiled down: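 Uninfected HepG2-A16-CD81EGFP cells, 3 × 10^3 per well, 1536-well, plated on prespotted compound at 10 μM final, parasite-free screening media added to match infected plates; puromycin 10 μM positive, DMSO 0.5% negative; run in parallel with 48 h PbLuc assay at 37 °C, 5% CO2; viability by CellTiter-Glo luminescence, normalized to controls.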

On to `C[C@@H]1CN(C2(C(=O)N3CCCCCC3)Cc3ccccc3C2)C[C@H](C)O1`, for which the cytotoxicity at 10 µM is -2.04%. Under `COc1ccc(C(=O)N2C[C@@H](CN3CCCC3)[C@@H](CO)C2)c(C)c1` stands -7.21%; under `COCCC(=O)NCCc1nc2cc(-c3ccc(OC)cc3)ncn2n1`, 10.5%. Under `CN(C)C1(CNc2nccc(-c3cnn(C)c3)n2)CCSC1` (configuration not stated) stands -126%.

Take `COc1cc(C2c3c(n[nH]c3C)N=C3COC(=O)C32)cc(Br)c1O` (configuration not stated): the cytotoxicity at 10 µM amounted to 75.4%.

Regarding `CCOc1ncccc1CNC(=O)c1cc(C)on1`, the cytotoxicity at 10 µM is -19%.

`Cc1cc(C(=O)N(C)C)c2c(Br)cccc2n1`: the cytotoxicity at 10 µM was -6.4%. To `CC(=O)c1cccc(NC(=O)CN2CCCCC2C2OCCO2)c1` (configuration not stated) belongs -10.5%; to `CC(=O)N1CCC2(CCN(C(=O)c3cccc(C(F)(F)F)c3)CC2)C1`, -71.5%. To `N#Cc1ccccc1OCCN1CCC(N2CCNC2=O)CC1` belongs -8.58%; to `CC(C)(C#N)c1ccccc1CN1CCC(N2CCCC2=O)CC1`, 2.35%.

As to `Cc1ccoc1C(=O)N1CC(C(=O)N2CCOCC2)C2(CCOCC2)C1` (configuration not stated), the cytotoxicity at 10 µM was -1.2%. Under `O=C(c1ccc(-n2cnnc2)cc1)N1CCC(Nc2cccnn2)CC1` stands -6.12%; under `Cc1cc(CN2CCN(CC(O)C(C)(C)C)CC2)no1` (configuration not stated), -14.8%; under `Cc1ccc(CN2Cc3nnn(C)c3C(COCc3ccccn3)C2)s1` (configuration not stated), 7.8%. Consider `CN(CCN1CCN(c2ccccc2)CC1)C(=O)Nc1ccccn1`, for which the cytotoxicity at 10 µM came out at 6.37%. To `CCN1CC(C(=O)NCc2cccnc2-n2cccn2)CC1=O` (configuration not stated) belongs 0.796%; to `Cc1nn(C)cc1CN(C)C(=O)c1cnccn1`, -5.2%.

As for `O=C(CCc1ccsc1)N1CCC(n2cc(CO)nn2)CC1`, the cytotoxicity at 10 µM is -3.37%. To `N#Cc1ccc(N2CCC3(CC2)CC(N2CCOCC2)CO3)cc1` (configuration not stated) belongs 19%. Turning to `N#Cc1cccc(SCCS(N)(=O)=O)c1`, the cytotoxicity at 10 µM was -2.53%.

`O=c1cc(Cn2ccnc2)nc2n1CCCN(Cc1ccncc1)C2`: the cytotoxicity at 10 µM is -0.559%. For `COc1ccc2c(=O)n(CC3CCCCN3C)ccc2c1OC` (configuration not stated), the cytotoxicity at 10 µM amounted to 3.19%. To `O=C(C1CCOCC1)N1CCO[C@H]2[C@@H](OCC3CC3)CC[C@@H]21` belongs -6.22%. With `O=C(NCCc1nc(-c2ccccn2)no1)c1ccc(C2CCCO2)s1` (configuration not stated), the cytotoxicity at 10 µM stood at 5.65%.

As for `Cc1ccc(NC(=O)N2CCOC(C(N)=O)C2)cc1C(F)(F)F` (configuration not stated), the cytotoxicity at 10 µM is -146%. Under `CCCc1n[nH]c(C2CN(C(=O)c3ccc[nH]3)CCO2)n1` (configuration not stated) stands -9.29%; under `COc1ccc(CN2CCOC[C@H](OCC(=O)N(C)C)C2)cc1`, 0.552%; under `O=C(c1cccn1Cc1cccs1)N1CCCC1Cn1cccn1` (configuration not stated), -7.52%. As to `Cn1cnc2cc(CCC(=O)Nc3n[nH]c(C4CC4)n3)ccc21`, the cytotoxicity at 10 µM is 5.21%. Under `CCCNC(=O)Cn1c(-n2nc(C)cc2C)nc(CCC)cc1=O` stands 8.94%.

On to `CC1CN(c2ccc(CNC(=O)NCc3ccoc3)cn2)CCO1` (configuration not stated), for which the cytotoxicity at 10 µM is 4.38%. With `Cc1nnc(SCC(=O)N2CCC3(CC2)c2ccccc2CC3O)o1` (configuration not stated), the cytotoxicity at 10 µM was -20.7%.

Turning to `CC(C)(CNc1ccc2ccc(F)cc2n1)NS(C)(=O)=O`, the cytotoxicity at 10 µM was -7.04%.

As to `COc1ccc(S(=O)(=O)NCCn2cnc(C)cc2=O)cc1C`, the cytotoxicity at 10 µM was 7.69%. To `O=S(=O)(N1CCCCC1)N1CCc2nc(C3CCNCC3)ncc2C1` belongs -4.15%; to `Cc1nc(N2CCCC2)nc2c1CN(C(=O)N(C)C)CC2`, 4.29%; to `CCc1nc(C2CCCN(C(=O)c3c(C)noc3C)C2)no1` (configuration not stated), -12.8%.

Turning to `COCc1ncn2c1CN(C(=O)c1cccc3cccnc13)CC2`, the cytotoxicity at 10 µM was -19.7%.

With `NC(=O)c1ccc(OCCC(=O)NC2CCc3c(F)cccc32)cc1` (configuration not stated), the cytotoxicity at 10 µM amounted to 2.02%. Under `Cc1nc(CN2CCCN(C(=O)COCC3CC3)CC2)cs1` stands -11%; under `Cc1nn(C)c(C)c1CCC(=O)N(C)Cc1ccc(C#N)cc1`, -2.45%; under `CN(Cc1cccs1)C(=O)CNC1CCc2ncnn2C1` (configuration not stated), 3.03%. `CCCOc1ccc2c(c1)OCC(C(=O)NC(C)Cn1cccn1)=C2` (configuration not stated): the cytotoxicity at 10 µM is 4.46%. Consider `CCC(CNC(=O)c1ccc(F)cc1F)N1CCc2ccccc2C1` (configuration not stated), for which the cytotoxicity at 10 µM worked out at 10.9%.

Take `CC(C)(O)c1cn(C[C@H]2C[C@@H]3CCN2C[C@@H]3C(=O)N2CCOCC2)nn1`: the cytotoxicity at 10 µM amounted to 3.49%. Under `Cc1ccc2c(n1)N(CC1CC1)CCN(C(=O)NC1CC1)C2` stands -3.09%; under `OC(COCc1ccccc1)CSc1nnc2ccccn12` (configuration not stated), 2.95%. In the case of `c1ccc(CCn2cc(-c3nc(CN4CCOCC4)no3)nn2)cc1`, the cytotoxicity at 10 µM came to 1.85%. Under `COCC1CN(C(=O)c2cccc(C)n2)Cc2nccn2C1` (configuration not stated) stands -103%; under `CC(NCCc1nccn1Cc1ccccc1)c1ccsc1` (configuration not stated), 8.4%; under `O=C(NCCc1nnc2n1CCC2)NC1(c2cccc(F)c2)CC1`, 3.07%.

For the compound `Cc1ccc(C(=O)NCC(O)c2ccc(Cl)s2)c(=O)[nH]1` (configuration not stated), the cytotoxicity at 10 µM is -20.7%. Under `CC(=O)N1CCC(c2nccnc2-c2ccc(C(=O)O)cc2)CC1` stands 11.1%; under `Cc1nn(C)c(C)c1S(=O)(=O)N(C)Cc1nn(C)c(Cl)c1Cl`, -3.78%.

For `CCc1ccc(CN(CC)Cc2ccc(S(=O)(=O)NC)cc2)cc1`, the cytotoxicity at 10 µM is -8.55%. For the compound `c1ccc2c(c1)CCN(c1nc(N3CCOCC3)c3nn[nH]c3n1)C2`, the cytotoxicity at 10 µM came to 11.6%.

For `Cc1cccc2c1nc1n2[C@@H](CNC(=O)CCC(=O)O)COC1`, the cytotoxicity at 10 µM was -4.83%. As to `Cc1cc(C2CCCN(C(=O)c3c(C)nn4cccnc34)C2)n[nH]1` (configuration not stated), the cytotoxicity at 10 µM was -0.457%. With `NC(=O)c1csc(N2C[C@@H](CN3CCOCC3)[C@@H](CO)C2)n1`, the cytotoxicity at 10 µM was 2.97%. To `COCCCNC(=O)CN1CCC(N2CCN(C)C2=O)CC1` belongs -2.54%; to `c1ccc(Cn2cccn2)c(CN2CCC3(CCCNC3)C2)c1` (configuration not stated), -13%. As for `O=C(Cc1c[nH]c2ncccc12)NCC(O)c1ccsc1` (configuration not stated), the cytotoxicity at 10 µM is 5.46%. Under `Cc1nc(O)c2nnn(C[C@H]3CCCN3C(=O)c3ccccc3F)c2n1` stands -20.4%; under `Cc1ccc(Oc2ncccc2C(=O)O)c(C)c1`, 2.4%; under `N#CCCN(C(=O)CCc1cscn1)c1ccc2c(c1)OCCO2`, -2.12%. For the compound `O=C(NCCNc1cnccn1)N1CCc2ccccc2C1`, the cytotoxicity at 10 µM was -2.73%.

Take `O=C(COCCc1ccccc1)N1CCCC(n2cccn2)C1` (configuration not stated): the cytotoxicity at 10 µM was -3.42%. In the case of `CCOCCCNC(=O)C1CCC(=O)N(CCc2ccc(Cl)cc2)C1` (configuration not stated), the cytotoxicity at 10 µM was -0.591%. Under `COc1ccc(Cn2c(=O)n(C)c(=O)c3sccc32)cc1` stands 24.2%. As for `COCC(=O)N1CC[C@H]2O[C@@H](C)C[C@H]2C1`, the cytotoxicity at 10 µM was -66.1%. Under `Cc1cnc(CN2CCN(c3ccc4nncn4n3)C(C)C2)cn1` (configuration not stated) stands -2.21%; under `CNS(=O)(=O)c1cc(C(=O)NC2COc3ccccc32)cc(C)c1C` (configuration not stated), -1.51%. Under `Cc1ccccc1CC(=O)N1C[C@@H](O)[C@H](N2CCN(C)CC2)C1` stands -4.29%.

Consider `CCCN1CCCCCC1Cc1c(C(=O)NC)sc2ccccc12` (configuration not stated), for which the cytotoxicity at 10 µM came out at 8.53%.

Consider `O=C(CN1CC(c2nc(-c3cccs3)no2)C1)NCC1CCCO1` (configuration not stated), for which the cytotoxicity at 10 µM is -1.47%. To `COc1ccc(C)cc1C(=O)N1C[C@@H](CN(C)CCO)[C@@H](CO)C1` belongs -0.828%. Under `NC(=O)Cn1ccc(NC(=O)C2(c3ccc(F)cc3)CC2)n1` stands -2.82%; under `CCc1c(C)nc(-n2nc(C3CC3)cc2NC(C)=O)[nH]c1=O`, 30.3%.

As for `CC(C)(C)n1cc(CNc2ccc(CNS(C)(=O)=O)cc2)cn1`, the cytotoxicity at 10 µM stood at 16.1%. Regarding `Cc1ccc(Cl)cc1N1CCC(CNC(=O)CCn2ccnn2)C1` (configuration not stated), the cytotoxicity at 10 µM is -5.72%. Under `CCOCCC(=O)NCc1ccnc(NC2CC2)c1` stands 0.545%; under `Cc1ccc2nc(NCCCN3CCCCCC3=O)n(C)c(=O)c2c1`, 7.04%; under `CCNC(=O)NC(=O)CN1CCOC(c2ccccc2Cl)C1` (configuration not stated), 6.58%. Take `COC(CNC(=O)c1cc(C)on1)c1ccccc1C` (configuration not stated): the cytotoxicity at 10 µM is -17.8%.

Regarding `Cc1ccc(C)c2c(O)cc(CN3CCC(c4nncn4C)CC3)nc12`, the cytotoxicity at 10 µM is -2.24%. Under `COc1cn(CC(=O)N2CCC(c3ccccc3)CC2)c(C)cc1=O` stands 1.11%; under `O=C(Nc1cnc2n1CCCC2)C1CCNCC1`, 4.25%.

Consider `CCc1ccc(NC(=O)C(C)Nc2cccc3c2OCCO3)cc1` (configuration not stated), for which the cytotoxicity at 10 µM stood at 0.788%. Take `Cc1[nH]nc(CCC(=O)N2CCc3c(nc[nH]c3=O)C2)c1C`: the cytotoxicity at 10 µM stood at 3.63%. As to `CC(=O)N1CC(c2ccnc(Nc3ccc(C)cn3)n2)C1`, the cytotoxicity at 10 µM is -31.1%. As to `CN(CC1(CO)CCC1)C(=O)C1CCC(=O)N(Cc2ccc(Cl)cc2)C1` (configuration not stated), the cytotoxicity at 10 µM was -11.2%. To `O=C1CCCCCN1Cc1ncnn1Cc1c(F)cccc1Cl` belongs 2.14%. On to `O=C(O)CC(NC(=O)CCCc1cccs1)c1ccc(F)cc1` (configuration not stated), for which the cytotoxicity at 10 µM is -2.99%. As for `O=C1CN(C(=O)C2CCCCC2)CC(O)CN1Cc1ccco1` (configuration not stated), the cytotoxicity at 10 µM is -2.67%. To `COc1cc(N2C[C@@H]3COC[C@]3(C(=O)NC3CC(F)(F)C3)C2)ncn1` belongs 14.7%.

Consider `CSc1ccc(NC(=O)NCC(O)C(C)C)cc1F` (configuration not stated), for which the cytotoxicity at 10 µM came out at 6.93%.
